Compound activity deposited in PubChem by several laboratories.
Cav32 inh = inhibitors of human Cav3.2 T-type calcium channel. O95180. Cav3.2-expressing cells, Fluo-4 calcium fluorescence FDSS; hits give low values. B-score at 10 µM. 100,000 tested, 4% active;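 active = single-dose well whose peak fluorescence ratio is a statistical outlier from its plate by either plate-standardised score or position-corrected B-score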
Target sequence (O95180 whole entry, looked up): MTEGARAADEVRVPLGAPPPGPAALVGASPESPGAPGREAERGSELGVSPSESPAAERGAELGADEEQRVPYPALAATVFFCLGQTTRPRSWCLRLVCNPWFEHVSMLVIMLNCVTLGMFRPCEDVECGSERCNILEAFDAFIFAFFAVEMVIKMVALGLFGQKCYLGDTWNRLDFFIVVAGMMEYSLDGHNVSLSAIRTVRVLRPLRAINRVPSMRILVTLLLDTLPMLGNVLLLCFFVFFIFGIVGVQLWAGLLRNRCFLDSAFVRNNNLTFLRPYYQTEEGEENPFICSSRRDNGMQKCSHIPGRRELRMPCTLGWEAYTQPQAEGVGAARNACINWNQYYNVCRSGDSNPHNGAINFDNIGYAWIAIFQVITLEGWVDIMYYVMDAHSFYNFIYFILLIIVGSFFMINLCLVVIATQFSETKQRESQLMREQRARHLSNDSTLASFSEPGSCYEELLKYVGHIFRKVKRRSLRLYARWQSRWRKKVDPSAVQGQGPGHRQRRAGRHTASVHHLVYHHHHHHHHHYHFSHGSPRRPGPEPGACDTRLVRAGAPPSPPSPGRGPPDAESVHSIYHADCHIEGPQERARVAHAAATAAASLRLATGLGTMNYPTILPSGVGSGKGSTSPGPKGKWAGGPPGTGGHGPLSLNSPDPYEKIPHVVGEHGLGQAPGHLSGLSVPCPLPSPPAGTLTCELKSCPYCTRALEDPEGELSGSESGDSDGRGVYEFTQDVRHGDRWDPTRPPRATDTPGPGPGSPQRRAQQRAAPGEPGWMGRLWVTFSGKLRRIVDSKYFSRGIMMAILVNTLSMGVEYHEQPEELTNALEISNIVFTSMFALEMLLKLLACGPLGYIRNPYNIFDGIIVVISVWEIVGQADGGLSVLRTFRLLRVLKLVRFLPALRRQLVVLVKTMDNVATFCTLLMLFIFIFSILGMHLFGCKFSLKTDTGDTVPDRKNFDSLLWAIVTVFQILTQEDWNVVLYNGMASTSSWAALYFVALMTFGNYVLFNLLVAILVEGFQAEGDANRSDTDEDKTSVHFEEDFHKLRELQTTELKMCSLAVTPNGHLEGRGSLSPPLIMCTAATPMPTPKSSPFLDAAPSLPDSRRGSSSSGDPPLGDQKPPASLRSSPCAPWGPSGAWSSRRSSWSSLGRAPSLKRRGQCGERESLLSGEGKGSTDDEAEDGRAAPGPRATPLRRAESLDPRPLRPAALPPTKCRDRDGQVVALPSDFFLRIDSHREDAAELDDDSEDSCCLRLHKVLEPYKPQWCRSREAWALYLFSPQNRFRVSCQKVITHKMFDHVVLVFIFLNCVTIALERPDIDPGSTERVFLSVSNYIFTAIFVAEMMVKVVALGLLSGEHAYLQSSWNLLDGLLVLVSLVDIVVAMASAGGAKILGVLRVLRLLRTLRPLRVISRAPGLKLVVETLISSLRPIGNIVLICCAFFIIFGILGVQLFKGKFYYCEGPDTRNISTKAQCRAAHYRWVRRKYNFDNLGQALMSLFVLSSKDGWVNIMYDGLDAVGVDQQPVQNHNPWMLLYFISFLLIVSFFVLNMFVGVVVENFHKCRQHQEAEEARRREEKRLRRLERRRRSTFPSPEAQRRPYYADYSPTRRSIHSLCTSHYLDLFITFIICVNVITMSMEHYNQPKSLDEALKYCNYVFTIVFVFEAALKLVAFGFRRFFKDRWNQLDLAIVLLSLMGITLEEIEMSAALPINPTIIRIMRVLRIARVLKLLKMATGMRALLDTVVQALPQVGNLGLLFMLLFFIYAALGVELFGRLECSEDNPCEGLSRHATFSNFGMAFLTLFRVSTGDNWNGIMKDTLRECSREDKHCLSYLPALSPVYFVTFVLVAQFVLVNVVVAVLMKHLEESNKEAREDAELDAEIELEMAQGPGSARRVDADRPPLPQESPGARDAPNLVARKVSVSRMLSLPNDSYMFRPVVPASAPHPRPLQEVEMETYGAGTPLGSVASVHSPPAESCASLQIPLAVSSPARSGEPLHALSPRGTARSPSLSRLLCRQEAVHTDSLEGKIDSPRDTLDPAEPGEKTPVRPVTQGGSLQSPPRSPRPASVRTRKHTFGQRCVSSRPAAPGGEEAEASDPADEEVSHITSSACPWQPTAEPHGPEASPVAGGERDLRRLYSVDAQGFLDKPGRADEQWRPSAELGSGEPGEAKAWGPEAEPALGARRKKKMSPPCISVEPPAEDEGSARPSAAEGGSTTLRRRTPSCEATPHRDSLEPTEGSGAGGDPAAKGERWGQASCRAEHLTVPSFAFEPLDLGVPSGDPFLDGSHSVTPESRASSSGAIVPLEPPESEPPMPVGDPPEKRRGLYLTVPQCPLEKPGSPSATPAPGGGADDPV
CYP2C19 act = increases human CYP2C19 enzyme activity. P33261. recombinant CYP2C19, luciferin-H EGE luminescence; hits give high values; 0 = fully inhibited enzyme, 1 = untreated enzyme. activation factor at 5 µM. 96,000 tested, under 10 active;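 active = activation factor of at least 2 at 5 µM in the primary screen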;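 also: 0 = wells with 2.5 mM tranylcypromine and 1 = vehicle-only wells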
CYP2C9 inh = blocks human cytochrome P450 2C9 | CYP2C9 Supersomes, luciferin-H conversion, luminescence | inhibition, % at 5 µM | 96,000 tested, 20% active;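 active = blocking of liver enzyme CYP2C9 beyond about 50% at 5 µM, limit read from the data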
HIV Rev-RRE inh = HIV Rev-RRE protein-RNA interaction inhibition; P05866; Rev peptide-RRE RNA binding, FRET; inhibition, % at 8 µM; 97,000 tested, 0.79% active; AID 704;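 active = inhibition above the screen-wide mean plus 3 SD, cut at about 35% in these data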;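 also: 0% = median DMSO wells and 100% = median Neomycin B control wells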
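Test system – labelled RRE RNA duplex and labelled Rev peptide · Reagent – labelled Rev peptide · Doses – one concentration, 8 µM nominal · Incubation – 5 + 15 min at 25 °C · Signal – FRET fluorescence readout · Read-out basis – % inhibition of FRET ratio versus controls · Control set – DMSO wells as 0% and neomycin B wells as 100% inhibition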
CYP2C19 inh = human CYP2C19 inhibition. 96,000 tested, 21% active. P33261. CYP2C19 Supersomes, luciferin-H EGE luminescence, 30 min. inhibition, % at 5 µM;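 active = CYP2C19 inhibition above a set limit at 5 µM in the primary screen, cut at about 50% in these data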;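 also: plate controls were negative control wells for no effect and 2.5 mM tranylcypromine positive control for full effect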
CYP2C9 activ = increases human cytochrome P450 2C9 activity. recombinant CYP2C9, luciferin-H conversion, luminescence; hits give high values; factor 1 = untreated enzyme, 0 = blocked. activation factor at 5 µM. 96,000 tested, 1.4% active. P11712;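 active = activation factor of 2 or more for CYP2C9 at a 5 µM dose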;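 also: 0 = sulfaphenazole-blocked wells and 1 = vehicle-only wells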
* marks the source's active call; other numbers are inactive results; . = not tested or not shown. Only some compounds are listed: those with a hit (about 27% of all), similar ones and a draw of the others.

SMILES	Cav32 inh	CYP2C19 act	CYP2C9 inh	HIV Rev-RRE inh	CYP2C19 inh	CYP2C9 activ
CCOC(=O)c1c(NC(=O)c2nn(CC)cc2Br)c(C#N)nn1-c1ccccc1	-1.05	0.4	49.9	6.7	63.7*	0.5
CN(C)S(=O)(=O)c1ccc(S(=O)(=O)N2CCCC2)cc1	1.16	0.4	0.7	3.6	62.2*	1
O=C(CCn1nc(-c2ccc(Cl)cc2)ccc1=O)N1CCOCC1	0.432	0.8	-23.0	-1.1	18.2	1.2
CCOc1cccc2cc(C(=O)NCc3cccnc3)c(=O)oc12	-0.465	1.1	-7.4	4.2	-9.6	1.1
CCC(=O)Nc1cc2c(cc1C(=O)CC)OCCO2	1.26	0.7	31.6	-2.3	32.7	0.7
Cc1cccc(-c2cc3nc4c(c(N5CCCC(O)C5)n3n2)CCC4)c1 (stereo not given)	-0.173	0.1	97.5*	1.9	87.3*	0
CN(C)c1oc(-c2ccccc2Cl)nc1P(=O)(c1ccccc1)c1ccccc1	-7.28*	0.6	67.2*	2.3	35.6	0.3
N#Cc1ccccc1CSc1ccccn1	0.00904	0.4	4.6	3.8	56.3*	1
O=C(C1COc2ccccc2O1)N1CCN(c2ccccc2)CC1 (stereo not given)	-0.8	0.1	74.7*	.	85.1*	0.3
COc1ccc(-c2ccnc3nc(Sc4ncc(C(F)(F)F)cc4Cl)nn23)cc1	-2.17	0.7	51.6*	7.2	29.6	0.5
CCOC(=O)N1CCN(C(=O)CCCn2c(=O)[nH]c3ccccc3c2=O)CC1	0.274	1	5.6	-1.9	-0.8	0.9
O=C(N/N=C/c1cc([N+](=O)[O-])ccc1N1CCNCC1)c1ccc([N+](=O)[O-])cc1	-1.17	0.9	4.4	1.8	6.1	1
CSc1ccc(CNc2ccc(C)cc2)cc1	-0.194	0.1	13.4	-2.1	86.6*	0.9
CCOC(=O)C1CCCN(C(=O)c2ccc3c(c2)NC(=O)C(N2CCOCC2)S3)C1 (stereo not given)	-0.256	1	5.2	11.1	1.9	0.9
O=C(CN1C(=O)CCSc2ccccc21)Nc1ccc2c(c1)OCO2	0.26	0.1	70.4*	.	90.0*	0.3
NC(=O)C1CCN(C(=O)c2ccc(Oc3ccccc3)cc2)CC1	0.448	0.9	55.5*	1.7	13.2	0.4
Cc1ccccc1NC(=O)CSc1nc2cc3c(cc2cc1C)CCC3	-0.614	0.9	51.6*	10.7	8.4	0.5
COc1ccc2cc(CN(Cc3cccs3)Cc3nnnn3Cc3ccccc3)c(=O)[nH]c2c1	-1.78	.	.	2.5	.	.
Cc1cc(C(=O)CSc2nnc(-c3cccnc3)n2-c2ccccc2F)c(C)n1CC1CCCO1 (stereo not given)	-0.00762	0.2	65.2*	3.4	77.7*	0.3
CCOC(=O)C1=C(C)C(c2ccccc2OC)NC(=S)N1 (stereo not given)	0.261	0.5	8.6	-2.7	52.7*	0.9
COc1ccccc1NC(=O)c1ccccc1-c1nc(-c2ccccc2OC)no1	-2.56	0.4	77.8*	12.7	64.5*	0.2
Cc1nc2nc(-c3ccccc3)cn2nc1C	0.452	0.5	23.9	.	52.3*	0.8
N#CCC(=N)N1CCN(c2ccc(Cl)cc2)CC1	.	0.9	17.9	1.2	14.5	0.8
CCC(=O)Nc1ccc(C(=O)n2nc(C)cc2C)cc1	0.521	0.9	-43.7	0.0	12.5	1.4
Cc1ccc(-c2nc(NC(=O)CSc3nnc4scc(-c5ccccc5)n34)ns2)cc1	-0.705	.	.	.	.	.
SMILES	Cav32 inh	CYP2C19 act	CYP2C9 inh	HIV Rev-RRE inh	CYP2C19 inh	CYP2C9 activ
COc1ccc(/C=C2\CCCC3C2=NN(C(=O)c2scnc2C)C3c2ccc(OC)c(OC)c2)cc1OC (stereo not given)	0.123	1	-0.1	4.2	-4.3	1
COCCn1c(SCC(=O)NC(=O)NC(C)C)nc2ccccc21	0.0943	0.5	29.9	0.5	46.0	0.7
C=CCN(c1ccc(C(=O)N2CCN(c3ccc(F)cc3)CC2)cc1)S(C)(=O)=O	0.291	0.6	55.2*	2.0	44.2	0.4
Cc1cccc(C(=O)O/N=C/c2c(N3CCOCC3)n(C)c3ccccc23)c1	-0.395	0.7	85.4*	1.1	30.7	0.1
COc1cccc2c1OC[C@@H](CO)[C@H]2N(C)C(=O)Nc1ccc(Cl)cc1Cl	.	0.7	-29.0	7.1	27.5	1.3
CC(C)(C)C(=O)Nc1sc2c(c1C#N)CCCCC2	0.0172	.	.	5.2	.	.
